MrgX1 antagonist: human MrgX1 receptor antagonism, primary screen; Q96LB2; MRGX1-HEK293 calcium flux, Fluo-4, BAM8-22 antagonism; stronger effect = lower value; B-score at 10 µM; hit rate 1.3% among 310,000; AID 588676;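 active = calcium-response B-score plate-corrected more than 3 library SD below zero, starting fluorescence within 5 deviations, no agonist response on first addition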;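 also: peak minus trough fluorescence over baseline after final BAM8-22 challenge near maximal dose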
Target sequence (Q96LB2 whole entry, looked up): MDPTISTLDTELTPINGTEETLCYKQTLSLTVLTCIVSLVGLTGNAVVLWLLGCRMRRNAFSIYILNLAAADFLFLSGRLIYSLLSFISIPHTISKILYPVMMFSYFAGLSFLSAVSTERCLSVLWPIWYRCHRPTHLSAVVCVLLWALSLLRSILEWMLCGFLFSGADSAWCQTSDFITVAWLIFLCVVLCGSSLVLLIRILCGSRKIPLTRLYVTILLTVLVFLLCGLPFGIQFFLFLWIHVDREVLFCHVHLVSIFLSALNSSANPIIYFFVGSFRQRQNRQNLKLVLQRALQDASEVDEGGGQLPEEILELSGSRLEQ
RGS4 block: human RGS4 inhibition; B-score at 10 µM; HEK293 M3R/RGS4 inducible, Fluo-4 calcium flux; stronger effect = higher value; triggered by carbachol at its EC20; hit rate 0.45% among 310,000;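 active = B-score, a plate-corrected calcium signal, over three deviations above library mean, with baseline fluorescence within five deviations of library mean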;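 also: RGS4 expression induced by doxycycline in cells with stable M3 receptor; B-score is computed from the integrated fluorescence ratio over baseline after carbachol; higher B-score means a larger calcium signal and so more RGS4 inhibition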
Target sequence (P49798 whole entry, looked up): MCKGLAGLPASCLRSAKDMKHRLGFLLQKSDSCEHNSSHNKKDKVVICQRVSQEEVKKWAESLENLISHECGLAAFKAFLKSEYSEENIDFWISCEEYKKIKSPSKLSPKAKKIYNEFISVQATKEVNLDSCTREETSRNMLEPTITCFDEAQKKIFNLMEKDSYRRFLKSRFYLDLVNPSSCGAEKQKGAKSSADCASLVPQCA
MrgX1 PAM: human MrgX1 positive allosteric modulation, primary screen; Q96LB2; MrgX1-HEK293, Fluo-4 calcium flux, FDSS; stronger effect = higher value; B-score at 10 µM; hit rate 0.63% among 310,000; AID 588675;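 active = plate-corrected calcium response at least 3 library SD above typical, normal starting fluorescence, not activating the receptor alone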;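 also: compound read alongside a low EC10 to EC30 dose of BAM8-22 agonist; peak minus trough fluorescence over baseline measured at the second addition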
RGS4 pot: RGS4 potentiation or activation | AID 463111 | HEK293 M3R/inducible RGS4, carbachol calcium flux Fluo4; stronger effect = lower value | B-score at 10 µM | hit rate 0.92% among 310,000;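 active = B-score of the integrated calcium signal more than 4 SD below the library mean, with starting fluorescence not abnormally high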;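 also: negative B-score means reduced calcium response which marks RGS4 activation or potentiation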
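System – HEK293 FlpIn-TREx cells, stable M3R, doxycycline-inducible RGS4 · Reagent – ECmax carbachol challenge · Times – compound preincubation 20 min at room temperature before agonist · Technique – Fluo4 fluorescence kinetic imaging of calcium · Measure – B score of integrated Fluo4 ratio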
Cl transport mod: modulators of human KCC2 chloride dependent transport. B-score of Tl+ flux slope (higher = more flux/activation; lower = inhibition) at 10 µM. hit rate 2.2% among 190,000. AID 1456. KCC2 cells, thallium flux FluoZin-2 fluorescence. Q9H2X9;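 active = thallium flux slope and its plate-corrected score both differing from the plate sample mean at a set confidence after two filtering rounds, in either direction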;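 also: slope of fluorescence scaled to starting intensity during 10 to 20 s after thallium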
MrgX1 agonist: human MrgX1 receptor agonism, primary screen; MrgX1-HEK293 cells, Fluo-4 calcium fluorescence, agonist mode; stronger effect = higher value; B-score at 10 µM; Q96LB2; hit rate 0.44% among 310,000;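 active = calcium response B-score plate-corrected fluorescence ratio at least 3 library SD, with starting fluorescence B-score inside 5 SD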
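Test system: HEK293 cells stably expressing human MrgX1 receptor; amount: 15,000 cells per well; doses: compound delivered in addition one of three; times: overnight plating before 1 h dye loading; detection: Fluo-4 NW calcium-flux fluorescence, kinetic read; read-out basis: B-scored fluorescence response ratio; controls: positive and negative controls per plate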
KCC2 sec1: confirmation of human KCC2 transport modulators; normalised thallium flux (F/F0 slope) at 10 µM; HEK293-KCC2, thallium flux, FluoZin2 fluorescence; stronger effect = higher value; shares compounds with Cl transport mod; hit rate 15% among 3,700;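 active = thallium flux slope above the same plate's solvent-only control mean plus 3 SD; inconclusive = the two replicate wells disagree; inactive = no significant difference from solvent-only control wells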
KCC2 bumet counter: thallium flux despite bumetanide block in KCC2 cells, secondary assay 3. HEK293-KCC2 + bumetanide/ouabain, thallium flux FluoZin2; stronger effect = higher value. AID 1714. normalized thallium flux at 10 µM. hit rate 49% among 3,700. shares compounds with Cl transport mod;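 active = thallium entry rate above the same plate's blocked-transporter control wells by more than 3 SD; inconclusive = the two repeat wells disagree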;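 also: raw slope of fluorescence over initial fluorescence between 10 and 20 s after thallium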
KCC2 secondary2: confirmation of human KCC2 transport modulators; hit rate 23% among 3,700; normalized thallium flux at 10 µM; HEK293-KCC2, thallium flux FluoZin2 fluorescence; actives lie on both sides; F/F0 rise rate, 10–20 s post-thallium; shares compounds with Cl transport mod;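 active = thallium flux slope more than 3 SD above or below the plate's solvent-only control mean, mostly below; inconclusive = the two repeat wells disagreed; inactive = no significant shift from solvent-only controls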;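 also: raw slope with 0.1% DMSO as baseline and bumetanide as block control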
HEK293 Tl flux: parental HEK flux effect, counter-screen; shares compounds with Cl transport mod; HEK293 parental cells, thallium flux FluoZin2, ouabain; baseline-ratio fluorescence slope, 10–20 s after thallium; thallium flux rate (normalised fluorescence) at 10 µM; hit rate 46% among 3,700; AID 1716;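 active = thallium flux rate significantly above the same plate's solvent-only control wells, beyond their mean plus 3 SD; inconclusive = the two replicate wells gave conflicting results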
KCC2 ouabain: KCC2 (human) modulation, ouabain retest; AID 1717; hit rate 48% among 3,700; raw Tl+ flux slope (below DMSO = inhibition, above = activation) at 10 µM; HEK293-KCC2, thallium flux FluoZin2 fluorescence; bidirectional: low = inhibitor, high = activator; shares compounds with Cl transport mod;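 active = thallium flux slope beyond 3 SD from same-plate DMSO control mean in most replicates, usually higher, sometimes lower; inconclusive = repeat tests gave conflicting results; inactive = no significant difference from controls in most replicates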;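 also: slope of initial-normalized fluorescence between seconds 10 and 20 after thallium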
HEK293 Tl flux2: acts in parental HEK cells, second KCC2 counter-screen. shares compounds with Cl transport mod. AID 1718. hit rate 33% among 3,700. thallium flux slope at 10 µM. HEK293 parental, thallium flux FluoZin-2 fluorescence slope;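 active = thallium flux slope above the same plate's solvent-control mean plus 3 SD in both duplicate wells; inconclusive = duplicate wells that disagreed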;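 also: run without ouabain in cells lacking the KCC2 cotransporter; slope of fluorescence scaled to its starting value between 10 and 20 s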
An asterisk follows results filed as active; i = inactive; ? = inconclusive; / = no result given. Most compounds without a hit are left out; they make up all but 4.7% or so of the library.

SMILES | MrgX1 antagonist | RGS4 block | MrgX1 PAM | RGS4 pot | Cl transport mod | MrgX1 agonist | KCC2 sec1 | KCC2 bumet counter | KCC2 secondary2 | HEK293 Tl flux | KCC2 ouabain | HEK293 Tl flux2
CCc1nnc(NC(=O)CCC(=O)N2CCN(c3cc(Cl)ccc3C)CC2)s1 | i | i | i | i | / | i | / | / | / | / | / | /
CC(/C=N/n1c(-c2cc(C)[nH]n2)n[nH]c1=S)=C\c1ccccc1 | i | i | i | i | -4.4* | i | 0.0095 | 0.0065 | 0.033 | ? | 0.019 | 0.011
O=C(NCc1ccc2c(c1)OCO2)c1ccccc1 | i | i | i | i | 0.66 | i | / | / | / | / | / | /
CCCCNC(=S)N/N=C/c1ccccc1F | i | i | i | i | 7.2* | i | 0.011 | 0.038* | 0.033 | 0.019* | ? | 0.012*
COc1ccc2cc(C(C)C(=O)N3CCC(C(N)=O)CC3)ccc2c1 (configuration not stated) | i | i | i | i | / | i | / | / | / | / | / | /
O=C(Cc1csc(Nc2nc(=S)[nH]c3ccccc23)n1)NCCCN1CCN(c2ccccc2F)CC1 | i | i | i | i | 20* | i | 0.014* | 0.051* | 0.041* | 0.039* | 0.062* | 0.016*
Cc1ccccc1NC(=O)CSc1nnc(CNC(=O)c2ccco2)n1C | i | i | i | i | / | i | / | / | / | / | / | /
CCCn1c(NC(=S)Nc2ccccc2)nc2ccccc21 | i | i | i | i | 28* | i | ? | 0.018* | 0.03 | 0.0092* | 0.038* | 0.0094
O=C(CSc1nnc(C2CC2)n1Cc1ccccc1)c1cc2ccccc2o1 | i | i | i | i | -3.8* | i | 0.0066 | ? | 0.024* | 0.0069 | ? | 0.0094
Cc1onc(-c2ccccc2)c1C(=O)O/N=C(\N)c1ccc([N+](=O)[O-])o1 | i | i | i | i | / | i | / | / | / | / | / | /
CC(=O)Nc1ccc(NC(=O)C(C)OC(=O)CCc2c[nH]c3ccccc23)cc1 (configuration not stated) | i | i | i | i | / | i | / | / | / | / | / | /
O=C(N/N=C1\CCCCc2ccccc21)c1ccccn1 | i | i | i | i | -0.68 | i | / | / | / | / | / | /
CC(C)(C)C(=O)NC(=S)N1CCc2ccccc21 | i | i | i | i | 22* | i | 0.024* | 0.1* | 0.052* | ? | 0.066* | 0.037*
C/C(=N\NC(=O)c1cccc(S(=O)(=O)Nc2ccccc2Cl)c1)c1ccco1 | i | i | i | i | 0.92 | i | / | / | / | / | / | /
CS(=O)(=O)N1N=C(c2cccs2)CC1c1ccccc1O (configuration not stated) | i | i | i | i | 0.42 | i | / | / | / | / | / | /
O=C(NC(=S)N(CCO)Cc1ccccc1)c1cc(Br)ccc1Cl | i | i | i | i | 10* | i | 0.015* | 0.039* | 0.033 | ? | 0.033* | 0.012
Cc1ccc(NC(=O)c2ccccc2-c2ccc(C(F)(F)F)cc2)cc1S(=O)(=O)N1CCOCC1 | i | i | i | i | 3.8* | i | 0.0055 | 0.0052 | 0.027 | 0.0074 | 0.018 | 0.011
S=C(N/N=C/c1cccc2ccccc12)Nc1cccc(Cl)c1 | i | i | i | i | 3.4* | i | 0.0089 | 0.0069 | 0.029 | 0.012* | 0.029* | 0.01
COc1ccc(C(=O)Nc2cc(=O)n(C)c(=O)n2C)cc1OC | i | i | i | i | -1.1 | i | / | / | / | / | / | /
S=C(Nc1ccccc1Cl)Nc1ccc(Cl)cc1Cl | i | i | i | i | / | i | / | / | / | / | / | /
N#CC1=C(N)NC(SCc2ccccc2)=C(C#N)C12CCCCC2 | i | i | i | i | -3.2* | i | 0.0057 | 0.0046 | ? | 0.0072 | 0.017 | 0.011
Cc1ccc([N+](=O)[O-])c(C(=O)N/N=C/c2cccs2)c1 | i | i | i | i | 4.5* | i | 0.017 | 0.014* | 0.032 | 0.011* | 0.02 | 0.014*
O=C(O)CC/C(=C\c1ccc(N2CCCC2)c([N+](=O)[O-])c1)c1nc2ccccc2s1 | i | i | i | i | -8.5* | i | 0.007 | 0.0046 | 0.02* | 0.0073 | 0.011* | 0.0097
Cc1ccc(S(=O)(=O)NC(CC(C)C)C(=O)NCC(C)(C)N2CCOCC2)cc1 (configuration not stated) | i | i | i | i | / | i | / | / | / | / | / | /
Cc1ccc(C)c(-n2[nH]c3c4c(ccc3c2=O)C(=O)c2ccccc2C4=O)c1 | i | i | i | i | -0.047 | i | / | / | / | / | / | /
SMILES | MrgX1 antagonist | RGS4 block | MrgX1 PAM | RGS4 pot | Cl transport mod | MrgX1 agonist | KCC2 sec1 | KCC2 bumet counter | KCC2 secondary2 | HEK293 Tl flux | KCC2 ouabain | HEK293 Tl flux2
O=C(NC(=S)NCCC1=CCCCC1)c1ccco1 | i | i | i | i | 79* | i | 0.034* | 0.16* | 0.046* | ? | 0.11* | 0.037*
COc1ccc(-c2nn(C)c(=O)c3ccccc23)cc1NS(C)(=O)=O | i | i | i | i | / | i | 0.0078 | 0.0057 | 0.03 | 0.0065 | 0.019 | 0.0093
O=C(c1ccc(Cl)c(S(=O)(=O)N2CCCC2)c1)N1CCCC(C(F)(F)F)C1 (configuration not stated) | i | i | i | i | / | i | / | / | / | / | / | /
O=C(COc1ccccc1Cl)N1CCc2ccccc21 | / | i | / | i | / | / | / | / | / | / | / | /
COc1cccc(C(=O)NCCS(=O)(=O)N(C)Cc2ccccc2)c1 | i | i | i | i | / | i | / | / | / | / | / | /
COc1cc2c(cc1OC)C(c1ccccc1C)CC(=O)N2 (configuration not stated) | i | i | i | i | / | i | / | / | / | / | / | /

Screening results: PubChem BioAssay, several laboratories
